Key:
[1] = test system: KB (nasopharyngeal) cancer cell line; assay: in vitro cytotoxicity; type: cell-based, human; conditions: KB versus the other cancer cell lines
[2] = test system: A549 (lung) cancer cell line; assay: in vitro cytotoxicity; type: cell-based, human; conditions: A549 lung cells; compared with KB and DU145
Summary of the method: (§1)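 Cells grown in RPMI-1640 with 25 mM HEPES, 0.25% sodium bicarbonate, 10% FBS and 100 μg/mL kanamycin. Freshly trypsinized cells were seeded at 5000 per well, and test compound was added from DMSO-diluted stock. After three days, cells were fixed with cold 10% TCA and stained with 0.4% sulforhodamine B, and the solubilized dye was read at 562 nm.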

[3] = test system: HCT-8 (colon) cancer cell line; assay: in vitro cytotoxicity; type: cell-based, human; conditions: HCT-8 colon cells; compared with KB and DU145
Summary of the method: as §1

[4] = test system: DU145 (prostate) cancer cell line; assay: in vitro cytotoxicity; type: cell-based, human; conditions: DU145 versus the other cancer cell lines
α-glucosidase = α-glucosidase (Saccharomyces cerevisiae, UniProt P53341); conditions: previous report; cited from earlier work
Chain of α-glucosidase (P53341 whole entry): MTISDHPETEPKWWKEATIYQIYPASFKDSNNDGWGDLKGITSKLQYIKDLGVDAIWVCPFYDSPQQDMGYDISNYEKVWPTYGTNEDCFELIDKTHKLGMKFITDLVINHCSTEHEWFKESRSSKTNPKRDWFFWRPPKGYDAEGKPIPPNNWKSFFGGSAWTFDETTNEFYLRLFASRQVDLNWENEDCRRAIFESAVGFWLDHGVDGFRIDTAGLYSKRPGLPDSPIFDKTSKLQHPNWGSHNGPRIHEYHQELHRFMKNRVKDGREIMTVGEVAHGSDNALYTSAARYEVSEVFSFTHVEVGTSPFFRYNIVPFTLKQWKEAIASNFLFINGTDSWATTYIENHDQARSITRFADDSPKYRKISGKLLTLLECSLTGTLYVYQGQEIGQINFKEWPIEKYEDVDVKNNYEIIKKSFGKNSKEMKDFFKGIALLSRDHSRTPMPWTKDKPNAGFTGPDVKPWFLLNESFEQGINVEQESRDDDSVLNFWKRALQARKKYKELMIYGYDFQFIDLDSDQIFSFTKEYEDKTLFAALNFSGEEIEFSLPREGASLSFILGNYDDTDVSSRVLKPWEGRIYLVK

human neutrophils [5] = assay: elastase release by human neutrophils in response to fMLP/CB; type: cell-based; conditions: read-out: elastase IC50, mean ± S.E.M. (n = 3–4)
human neutrophils [6] = assay: superoxide anion generation by human neutrophils in response to fMLP/CB; type: cell-based; conditions: Neutrophil

## C/C(=C/CC[C@](C)(O)[C@H]1CC[C@]2(C)[C@@H]1[C@H](O)C[C@@H]1[C@@]3(C)CC[C@H](O)C(C)(C)[C@@H]3[C@@H](O[C@@H]3O[C@H](CO)[C@@H](O)[C@H](O)[C@H]3O[C@@H]3O[C@H](CO)[C@@H](O)[C@H](O)[C@H]3O)C[C@]12C)CO [Compound 1, panajaponol A]
[1]
  selective cytotoxic activity: greater than two- to three-fold selective
[2]
  cytotoxicity: significantly less susceptible
[3]
  cytotoxicity: significantly less susceptible
[4]
  selective cytotoxic activity: greater than two- to three-fold selective

## C=C[C@@H](O)C#CC#CC/C=C\CCCCCCC [Compound 28, (3R)-(−)-falcarinol]
α-glucosidase
  inhibition of α-glucosidase activity: strongly inhibited

## O=S(=O)(F)Cc1ccccc1 [PMSF, phenylmethylsulfonyl fluoride]
Human neutrophils [5]
  IC50: 95 ± 25 µM

## C=C[C@H](O)C#CC#CC[C@@H](O)[C@H](O)CCCCCCC [Compound 30, (3S,9R,10R)-panaxytriol]
α-glucosidase
  inhibition of α-glucosidase activity: strongly inhibited

## c1ccc2c(c1)[I+]c1ccccc1-2 [DPI, Diphenyleneiodonium, reference compound]
Human neutrophils [6]; read-out: superoxide IC50
  IC50: 1020 ± 350 nM

## C=CCCCCC[C@H](O)[C@@H](O)CC#CC#C[C@@H](O)CC [Compound 27, panaxjapyne C]
α-glucosidase
  inhibition of α-glucosidase activity: strongly inhibited

## CC1(C)CC[C@]2(C(=O)O[C@@H]3O[C@H](CO)[C@@H](O)[C@H](O)[C@H]3O)CC[C@]3(C)C(=CC[C@@H]4[C@@]5(C)CC[C@H](O[C@@H]6O[C@H](C(=O)O)[C@@H](O[C@H]7O[C@@H](CO)[C@H](O)[C@H]7O)[C@H](O[C@@H]7O[C@H](CO)[C@@H](O)[C@H](O)[C@H]7O)[C@H]6O)C(C)(C)[C@@H]5CC[C@]43C)[C@@H]2C1 [Compound 9, stipuleanoside R2]
Human neutrophils [6]; read-out: IC50 values, inhibition of superoxide anion generation and elastase release
  IC50: 780 to 43600 nM

## CCCCCCC/C=C\CC#CC#CC(O)CC (stereo not drawn) [Compound 25, panaxjapyne A]
α-glucosidase
  inhibition of α-glucosidase activity: strongly inhibited

## C=C[C@H](O)C#CC#C/C=C/[C@@H](O)CCCCCCC [Compound 29, (3S,10S)-panaxydiol]
α-glucosidase
  inhibition of α-glucosidase activity: strongly inhibited

From publication PMC3092375 (Journal of natural products, 2011)
